Assays:
[1] = AUC in Wistar rat at 10 mg/kg, po; assay type: ADME, organism-based; design: dose 10 mg/kg, route oral; details: plasma
[2] = test system: Human immunodeficiency virus 1; experiment: Antiviral activity against HIV1 LAI with RT F227C and V106A mutation in MT4 cells by EGFP based replication assay; assay type: functional, organism-based; details: Human immunodeficiency virus 1, LAI
Outline: (§1)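 MT4-LTR-EGFP indicator cells (EGFP under HIV-1 LTR, induced via Tat) mixed with HIV-1 LAI or LAI-derived RT mutant and serial 4-fold compound dilutions; incubated 37 °C for 3 days. EGFP expression read by argon laser-scanning microscopy. EC50 = concentration inhibiting 50% of virus-induced EGFP signal, by linear interpolation of signal versus log concentration.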

[3] = test system: Human immunodeficiency virus 1; experiment: Antiviral activity against HIV1 LAI with RT Y181C mutation in MT4 cells by EGFP based replication assay; assay type: functional, organism-based; details: Human immunodeficiency virus 1, LAI; outline: as §1
[4] = test system: Human immunodeficiency virus 1; experiment: Antiviral activity against wild type HIV1 LAI infected in MT4 cells by EGFP based replication assay; assay type: functional, organism-based; details: Human immunodeficiency virus 1, LAI
Outline: (§2)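 MT4-LTR-EGFP indicator cells (EGFP under HIV-1 LTR, induced via Tat) mixed with HIV-1 LAI or LAI-derived RT mutant and serial 4-fold compound dilutions; incubated 37 °C for 3 days. EGFP expression read by argon laser-scanning microscopy.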

[5] = test system: Human immunodeficiency virus 1; experiment: Antiviral activity against HIV1 LAI with RT L100I and K103N mutation in MT4 cells by EGFP based replication assay; assay type: functional, organism-based; details: Human immunodeficiency virus 1, LAI; outline: as §1
[6] = Cmax in Wistar rat at 10 mg/kg, po; assay type: ADME, organism-based; design: dose 10 mg/kg, route oral; details: in vivo
[7] = Metabolic stability in rat liver microsomes after 15 mins; assay type: ADME, Microsome; details: read-out: Stability
Outline: (§3)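 Liver microsomes were the 100,000×g pellet of S9 from tissue homogenized in 0.1 M phosphate, pH 7.4. Incubations contained 1 mg/mL protein in 0.1 M phosphate pH 7.4 with an NADPH-generating system, plus a heat-inactivated control. After 5 min preincubation at 37 °C, NADP started the reaction, which ran 15 min and was stopped with DMSO or acetonitrile. Duplicates, LC-MS; fraction remaining relative to T=0.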

[8] = Selectivity index, ratio of CC50 for human MT4 cells to EC50 for HIV1 LAI; assay type: functional
[9] = test system: Human immunodeficiency virus 1; experiment: Antiviral activity against HIV1 LAI with RT Y188L mutation in MT4 cells by EGFP based replication assay; assay type: functional, organism-based; details: Human immunodeficiency virus 1, LAI; outline: as §1
[10] = Metabolic stability in human liver microsomes after 15 mins; assay type: ADME, Microsome; details: read-out: Stability; outline: as §3
[11] = Half life in Wistar rat at 10 mg/kg, po after 6 hrs; assay type: ADME, organism-based; design: dose 10 mg/kg, route oral; details: in vivo
[12] = AUC in Beagle dog at 10 mg/kg, po; assay type: ADME, organism-based, Canis lupus familiaris; design: dose 10 mg/kg, route oral; details: plasma
[13] = test system: Human immunodeficiency virus 1; experiment: Antiviral activity against HIV1 LAI with RT K103N mutation in MT4 cells by EGFP based replication assay; assay type: functional, organism-based; details: Human immunodeficiency virus 1, LAI; outline: as §1
[14] = test system: Human immunodeficiency virus 1; experiment: Antiviral activity against HIV1 LAI with RT F227C mutation in MT4 cells by EGFP based replication assay; assay type: functional, organism-based; details: Human immunodeficiency virus 1, LAI; outline: as §1
[15] = Half life in Beagle dog at 10 mg/kg, po after 23 hrs; assay type: ADME, organism-based, Canis lupus familiaris; design: dose 10 mg/kg, route oral; details: in vivo
[16] = Cmax in Beagle dog at 10 mg/kg, po; assay type: ADME, organism-based, Canis lupus familiaris; design: dose 10 mg/kg, route oral; details: in vivo
[17] = Metabolic stability in dog liver microsomes after 15 mins; assay type: ADME, Canis lupus familiaris, Microsome; details: read-out: Stability; outline: as §3
[18] = test system: Human immunodeficiency virus 1; experiment: Antiviral activity against HIV1 LAI with RT L100I mutation in MT4 cells by EGFP based replication assay; assay type: functional, organism-based; details: Human immunodeficiency virus 1, LAI; outline: as §2
[19] = Cytotoxicity against human MT4 cells after 3 days by EGFP based replication assay; assay type: cell-based
Outline: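 Uninfected MT4-CMV-EGFP cells, which express EGFP constitutively, were exposed to serial 4-fold compound dilutions at 37 °C for 3 days. EGFP was read by argon laser-scanning microscopy. CC50 was obtained by linear interpolation of EGFP signal against log concentration.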

[20] = test system: Human immunodeficiency virus 1; experiment: Antiviral activity against HIV1 LAI with RT K103N and Y181C mutation in MT4 cells by EGFP based replication assay; assay type: functional, organism-based; details: Human immunodeficiency virus 1, LAI; outline: as §1

| SMILES | AUC [1] | EC50 [2] | EC50 [3] | EC50 [4] | EC50 [5] | Cmax [6] | remaining at 0.25 h [7] | Ratio CC50/EC50 [8] | EC50 [9] | remaining at 0.25 h [10] | half-life [11] | AUC [12] | EC50 [13] | EC50 [14] | half-life [15] | Cmax [16] | remaining at 0.25 h [17] | EC50 [18] | CC50 at 72 h [19] | EC50 [20] |
| --- | --- | --- | --- | --- | --- | --- | --- | --- | --- | --- | --- | --- | --- | --- | --- | --- | --- | --- | --- | --- |
| Cc1cc(/C=C/C#N)cc(Cl)c1Nc1ccnc(Nc2ccc(C#N)cc2)n1 | 910 ng·h/mL | 0.5 nM | 2.3 nM | 0.8 nM | 6.6 nM | 182 ng/mL | 72% | 3316 | 2.3 nM | 39% | 3.54 h | 17600 ng·h/mL | 0.1 nM | 0.5 nM | 14.5 h | 1040 ng/mL | 60% | 0.4 nM | 2610 nM | 4.1 nM |
| Cc1cc(/C=C/C#N)cc(C)c1Oc1ccnc(Nc2ccc(C#N)cc2)n1 |  | 0.6 nM | 3.2 nM | 0.9 nM | 3.7 nM |  |  | 28302 | 1.6 nM |  |  |  | 0.2 nM | 0.7 nM |  |  |  | 0.6 nM | > 25000 nM | 4.3 nM |
| Cc1cc(/C=C/C#N)cc(C)c1Nc1ccnc(Nc2ccc(C#N)cc2)n1 [RILPIVIRINE] | 9650 ng·h/mL | 0.5 nM | […] |  | 7.5 nM | 1940 ng/mL | 73% |  | 1.2 nM | 26% | […] | […] | […] | 0.5 nM | 23 h | 1050 ng/mL | 65% | 0.5 nM | 2000 nM | 3.2 nM |
| CCc1cc(/C=C/C#N)cc(C)c1Nc1ccnc(Nc2ccc(C#N)cc2)n1 |  | 0.9 nM | 4 nM | 3 nM | 8.2 nM |  |  | 841 | 2.6 nM |  |  |  | 0.5 nM | 1.1 nM |  |  |  | 0.9 nM | 2550 nM | 5.3 nM |
| N#C/C=C/c1ccc(Nc2ccnc(Nc3ccc(C#N)cc3)n2)cc1 |  | 76.1 nM | 1520 nM | 33.9 nM | 6440 nM |  |  | >737 | 303 nM |  |  |  | 57.7 nM | 98.4 nM |  |  |  | 585 nM | > 25000 nM | 3950 nM |
| Cc1cc(/C=C/C#N)ccc1N(C)c1ccnc(Nc2ccc(C#N)cc2)n1 |  | 1.5 nM | 12 nM | 1 nM | 104 nM |  |  | 11351 | 16.8 nM |  |  |  | 0.7 nM | 1 nM |  |  |  | 2.5 nM | 11600 nM | 160 nM |
| COc1cc(/C=C/C#N)cc(C)c1Nc1ccnc(Nc2ccc(C#N)cc2)n1 |  | 0.3 nM | 1.9 nM | 0.7 nM | 21.1 nM |  |  | 846 | 0.9 nM |  |  |  | < 0.1 nM | 0.3 nM |  |  |  | 0.5 nM | 633 nM | 4.3 nM |
| CC(C)Nc1cccnc1N1CCN(C(=O)c2cc3cc(NS(C)(=O)=O)ccc3[nH]2)CC1 [DELAVIRDINE] |  | 721 nM | 9040 nM | 122 nM | 20600 nM |  |  | >550 | 1020 nM |  |  |  | 10200 nM | 4560 nM |  |  |  | 9530 nM | 67200 nM | 38400 nM |
| Cc1cc(/C=C\C#N)cc(C)c1Sc1ccnc(Nc2ccc(C#N)cc2)n1 |  | 1.1 nM | 5.8 nM | 3.7 nM | 79.2 nM |  |  | >6821 | 2.8 nM |  |  |  | 0.7 nM | 1.4 nM |  |  |  | 2.6 nM | > 25000 nM | 18.6 nM |
| COc1cc(/C=C/C#N)cc(Cl)c1Nc1ccnc(Nc2ccc(C#N)cc2)n1 | 410 ng·h/mL | 0.3 nM | 1 nM | 0.1 nM | 15.8 nM | 199 ng/mL | 53% | 3981 | 2.5 nM | 26% | 3.83 h | 44500 ng·h/mL | 0.3 nM | 0.8 nM | 14.5 h | 2180 ng/mL | 58% | 0.2 nM | 398 nM | 2 nM |
| Cc1cc(/C=C/C#N)cc(C(C)C)c1Nc1ccnc(Nc2ccc(C#N)cc2)n1 |  | 3.2 nM | 11.1 nM | 4 nM | 38.3 nM |  |  | 2947 | 3.8 nM |  |  |  | 1.3 nM | 3.9 nM |  |  |  | 3.1 nM | 11800 nM | 10.6 nM |
| O=C1Nc2ccc(Cl)cc2C(C#CC2CC2)(C(F)(F)F)O1 (single isomer, unassigned) [EFAVIRENZ] |  | 4.1 nM | 3.9 nM |  | 1460 nM |  |  |  | 55 nM |  |  |  | 46.4 nM | 46.9 nM |  |  |  | 31 nM | 32300 nM | 55 nM |
| Cc1ccnc2c1NC(=O)c1cccnc1N2C1CC1 [NEVIRAPINE] |  | 2700 nM | 7080 nM | 33.3 nM | 3530 nM |  |  |  | 5910 nM |  |  |  | 1980 nM | 827 nM |  |  |  |  | 31600 nM | 14500 nM |
| Cc1cc(/C=C/C#N)ccc1Nc1ccnc(Nc2ccc(C#N)cc2)n1 |  | 1.2 nM | 13.4 nM | 0.9 nM | 479 nM |  |  | >29372 | 43.6 nM |  |  |  | 0.6 nM | 1.2 nM |  |  |  | 9.2 nM | > 25000 nM | 89.6 nM |

— ChEMBL document CHEMBL1146363, “Synthesis of novel diarylpyrimidine analogues of TMC278 and their antiviral activity against HIV-1 wild-type and mutant strains” (Eur J Med Chem, 2007)
